Data on two compounds can be found in article PMC8429223 (Biomedicine & pharmacotherapy = Biomedecine & …, 2021).

Data set [1] relates to MDA-MB-231 cells. The data set is described as follows: MTT cell viability assay, MDA-MB-231. The class given is cell-based, human. As to conditions: single agent, MDA-MB-231, MTT. In outline:
(§1)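 Cells were seeded in complete medium, MDA-MB-231 at 2 x 10³ and MCF 10A at 2 x 10⁴ cells/well. After 24 h they were exposed to test compound up to 10 μM, or 0.1% DMSO, for 72 h (MDA-MB-231) or 96 h (MCF 10A). MTT (5 mg ml⁻¹) was added for 4 h at 37°C, 5% CO₂, then formazan was dissolved in DMSO with 10 min shaking and read at 540 nm. IC50 by non-linear regression; mean ± SD (n = 4).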

The subject of the next data set is primary ALL-5 cells. The data set is described as follows: MTT cell viability assay, primary ALL-5. The class given is cell-based. As to conditions: Homo sapiens, ALL5, 120 h, read-out: ALL-5 IC50. In outline: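 Primary ALL-5 cells (patient bone-marrow-derived) were kept in supplemented IMDM at 1–3 x 10⁶ cells ml⁻¹ and plated at 10⁵ cells/well. They were treated 120 h with a test compound series or 0.1% DMSO. MTT (5 mg ml⁻¹) was added for 24 h at 37°C, then 10% SDS in 0.01 M HCl for a further 24 h; absorbance 540 nm. IC50 by non-linear regression; mean ± SD (n = 4).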

Data set [2] has as its system CD44+/CD24-/low cells of MDA-MB-231 organoids. The data set is described as follows: CD44/CD24 cell surface markers by flow cytometry, organoids. The class given is cell-based, human. Conditions: 2.5 μM 1 or 0.5 μM 17, 48 h. Summed up: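 MDA-MB-231 organoids were made from 20 μl droplets of 1:4 complete Mammocult:Matrigel holding 10⁴ cells each. Droplets were set 1 h at 37°C, grown static 4 days with half-medium feeds every other day, then shaken at 90 rpm. One dissected organoid per 1 ml Mammocult was treated 48 h (vehicle 0.1% DMSO), then dispersed in enzyme-free dissociation buffer with 0.2% NDA. Cells were stained with FITC-anti-CD24 (1:100) and PE-anti-CD44 (1:200) for 30 min in the dark, then PI/RNase. Viable PI-negative cells were gated against isotype control; mean ± SD (n=3).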
Background: Flow cytometry measures light scatter and fluorescence of single cells or particles in a stream.

The conditions of data set [3]: doses of 200–250 μg kg−1; cited from earlier work.
For data set [4], the system named is MDA-MB-231 cells. As to the kind of experiment: Cell cycle / sub-G1 DNA analysis by flow cytometry. The class given is cell-based, human. As to conditions: 30 μM SAL, 24 h (20 μM not significant).
The subject of another data set is breast CSCs. As to conditions: cited from earlier work.
The test system of data set [5] is EMT marker mRNA in MDA-MB-231 cells. The data set is described as follows: qRT-PCR analysis of EMT markers. The class given is cell-based, human. Conditions: ½ IC50, 24 h, vs untreated controls. Summed up:
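MDA-MB-231 cells (0.7–2.2 x 10⁶ per 100 mm dish) were exposed 24 h to test compound or 0.1% v/v DMSO vehicle. Cells were trypsin-released and washed in PBS before RNA work. Transcript levels were measured by qRT-PCR and calculated relative to GAPDH by the ΔΔCt method; unpaired t test with Welch's correction.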

For data set [6], the system named is Bak and LC3-II in MDA-MB-231 cells. As to the kind of experiment: Immunoblot analysis, cell monolayer. The class given is cell-based, human. In outline: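 Monolayers of MDA-MB-231 (2.2 x 10⁶ cells/100 mm dish) were treated 24 or 48 h with test compound or 0.1% DMSO, ± 100 μM Z-VAD-FMK. Cells were trypsin-harvested, snap-frozen and lysed in 25 mM HEPES pH 7.5, 300 mM NaCl, 0.1% Triton X-100 with protease/phosphatase inhibitors. Blots were blocked in 5% milk/TBS-T 1 h at RT, then probed overnight at 4°C: Bak and LC3B 1:1000, GAPDH 1:10000 loading control; HRP anti-rabbit 1:5000. Band intensities were normalised to GAPDH as fold of control; mean ± SD (n=3).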

The test system of a further data set is MCF 10A cells. The data set is described as follows: MTT cell viability assay, MCF 10A. The class given is cell-based. Conditions: Homo sapiens, 96 h, read-out: MCF 10A IC50. Summed up: as §1
(In general: Tetrazolium dyes change colour on reduction, which living cells bring about.)

Data set [7] relates to MDA-MB-231 cells. The data set is described as follows: Colony formation assay. It counts as cell-based, human. Summed up: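 MDA-MB-231 cells were seeded at 1.5 x 10⁵/well and left 48 h to attach. After medium change, cells were exposed to test compound or 0.1% DMSO for 6–72 h. They were then harvested and re-plated at 250 cells/well (n=6) in compound-free medium for 13 days. Staining was 0.5% crystal violet in methanol, 40 min at RT. Colonies of ≥25 cells were counted by hand and expressed as % of vehicle; one-way ANOVA.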

As a reminder, the IC50 is the concentration that gives 50% inhibition. On to `O=C(NO)c1ccccc1` [benzhydroxamic acid], for which, in the data set on MDA-MB-231 cells [1], the IC50 was determined as 142 µM.
`CC[C@@H](C(=O)[C@@H](C)[C@@H](O)[C@H](C)[C@@H]1O[C@@H]([C@@H](CC)C(=O)O)CC[C@@H]1C)[C@H]1O[C@]2(C=C[C@@H](O)[C@]3(CC[C@@](C)([C@H]4CC[C@](O)(CC)[C@H](C)O4)O3)O2)[C@H](C)C[C@@H]1C` [SAL (1), salinomycin]: the IC50 with primary ALL-5 cells turned out to be 5.8 ± 1.7 µM. For the same compound, in [2], the “percentage of CD44+/CD24-/low cells” value is listed as “modest, but significant reduction”. Besides, the “tolerability in cancer patients” value in [3] is reported as “well tolerated”. For the same compound, in the data set with MDA-MB-231 cells [4], the “sub-G1 DNA content” value is “statistically significant sub-G1 DNA content”. The “potency in reducing viability of breast CSCs relative to paclitaxel” value with breast CSCs is reported as approximately 100 times. Besides, in data set [5], the “E-cadherin mRNA” value was “downregulated”, the “Snail-2 mRNA” value is “upregulated” and the “Vimentin mRNA” value was “upregulated”. Besides, the “LC3-II (14 kDa) expression vs. untreated control” value in data set [6] (5 x IC50 (25 μM 1, 14 μM 2, 5 μM 17), 24 h) was “significant upregulation”. The “Bak expression vs. control” value in data set [6] (5 x IC50, 24 h and 48 h, monolayer) is reported as “very modest, but statistically significant, increase”. The IC50 in the data set on MCF 10A cells was 0.1 ± 0.02 µM. For the same compound, the “inhibition of colony growth” value in the data set with MDA-MB-231 cells [7] (48 h treatment at ½ IC50) stood at 84%. For the same compound, the “inhibition of colony growth” value in the data set with MDA-MB-231 cells [7] (72 h treatment at ½ IC50) stood at 90%.
